Experimental data: ChEMBL document CHEMBL5724801, “EUbOPEN Chemogenomics Library - Multiplex” (2024)
Several values for one entry are separate records, joined by “and”; a condition that tells them apart may be missing. Equal entries are not always repeated.

Experiments:
Fibroblast = experiment: Multiplex assay against human fibroblast; format: toxicity, cell-based
Summary of the method: (§1)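 With compound added, live cells were imaged on a CQ1 microscope at 37°C and 5% CO2; staining with Hoechst33342, BioTracker Green Microtubule Cytoskeleton Dye, MitoTracker Red and Annexin V Alexa Fluor 680 had been done at seeding. The CellPathfinder machine-learning gating scheme split cells into Hoechst high-intensity objects or normal cells, normal cells into healthy, pyknosed or fragmented nuclei, and pyknosed cells into mitotic or apoptotic. The tubulin, mitochondrial-mass and membrane-permeability phenotypes are per cents of healthy-nucleus cells.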

HEK-293T = experiment: Multiplex assay against HEK293T; format: toxicity, cell-based; settings: human; summary of the method: as §1
[1] = 12 h, 1 µM, compound concentration 1 uM
[2] = 12 h, 10 µM, compound concentration 10 uM
[3] = 24 h, 1 µM, compound concentration 1 uM
[4] = 24 h, 10 µM, compound concentration 10 uM
[5] = 48 h, 1 µM, compound concentration 1 uM
[6] = 48 h, 10 µM, compound concentration 10 uM

CCOc1c2c(c(OCC)c3ncccc13)CN(c1ccc(CS(=O)(=O)NC(=O)Cc3ccccc3OC)cc1C)C2=O
Population Apoptotic (%) (Fibroblast; [1]): 44% and 38%
Population Fragmented Nuclei (%) (Fibroblast; [1]): 15% and 37%
Population Healthy Nuclei (%) (Fibroblast; [1]): 68% and 42%
Population Hoechst High Intensity Objects (%) (Fibroblast; [1]): 0% and 4%
Population Membrane Permeable-Phenotype (%) (Fibroblast; [1]): 1% and 8%
Population Mitochondria Different-Phenotype (%) (Fibroblast; [1]): 3% and 2%
Population Mitotic Cells (%) (Fibroblast; [1]): 55% and 61%
Population Normal (%) (Fibroblast; [1]): 99% and 95%
Population Pyknosed Nuclei (%) (Fibroblast; [1]): 15% and 19%
Population Tubulin-Different-Phenotype (%) (Fibroblast; [1]): 23% and 62%
Total Cell Count (Fibroblast; [1]): 120 and 111
Population Apoptotic (%) (Fibroblast; [2]): 35% and 21%
Population Fragmented Nuclei (%) (Fibroblast; [2]): 15% and 19%
Population Healthy Nuclei (%) (Fibroblast; [2]): 63% and 50%
Population Hoechst High Intensity Objects (%) (Fibroblast; [2]): 1% and 3%
Population Membrane Permeable-Phenotype (%) (Fibroblast; [2]): 1% and 7%
Population Mitochondria Different-Phenotype (%) (Fibroblast; [2]): 6% and 8%
Population Mitotic Cells (%) (Fibroblast; [2]): 64% and 78%
Population Normal (%) (Fibroblast; [2]): 98% and 96%
Population Pyknosed Nuclei (%) (Fibroblast; [2]): 21% and 29%
Population Tubulin-Different-Phenotype (%) (Fibroblast; [2]): 27% and 54%
Total Cell Count (Fibroblast; [2]): 161 and 146
Population Apoptotic (%) (Fibroblast; [3]): 56% and 46%
Population Fragmented Nuclei (%) (Fibroblast; [3]): 13% and 37%
Population Healthy Nuclei (%) (Fibroblast; [3]): 67% and 32%
Population Hoechst High Intensity Objects (%) (Fibroblast; [3]): 3% and 2%
Population Mitochondria Different-Phenotype (%) (Fibroblast; [3]): 3%
Population Mitotic Cells (%) (Fibroblast; [3]): 43% and 53%
Population Normal (%) (Fibroblast; [3]): 96% and 97%
Population Pyknosed Nuclei (%) (Fibroblast; [3]): 18% and 29%
Population Tubulin-Different-Phenotype (%) (Fibroblast; [3]): 23% and 69%
Total Cell Count (Fibroblast; [3]): 127 and 104
Population Apoptotic (%) (Fibroblast; [4]): 42%
Population Fragmented Nuclei (%) (Fibroblast; [4]): 17% and 25%
Population Healthy Nuclei (%) (Fibroblast; [4]): 66% and 49%
Population Hoechst High Intensity Objects (%) (Fibroblast; [4]): 3% and 4%
Population Membrane Permeable-Phenotype (%) (Fibroblast; [4]): 1% and 5%
Population Mitochondria Different-Phenotype (%) (Fibroblast; [4]): 2%
Population Mitotic Cells (%) (Fibroblast; [4]): 57%
Population Normal (%) (Fibroblast; [4]): 96% and 95%
Population Pyknosed Nuclei (%) (Fibroblast; [4]): 15% and 25%
Population Tubulin-Different-Phenotype (%) (Fibroblast; [4]): 19% and 50%
Total Cell Count (Fibroblast; [4]): 171 and 142
Population Apoptotic (%) (Fibroblast; [5]): 57% and 66%
Population Fragmented Nuclei (%) (Fibroblast; [5]): 18% and 47%
Population Healthy Nuclei (%) (Fibroblast; [5]): 66% and 40%
Population Hoechst High Intensity Objects (%) (Fibroblast; [5]): 3% and 5%
Population Membrane Permeable-Phenotype (%) (Fibroblast; [5]): 1% and 5%
Population Mitochondria Different-Phenotype (%) (Fibroblast; [5]): 3% and 7%
Population Mitotic Cells (%) (Fibroblast; [5]): 42% and 33%
Population Normal (%) (Fibroblast; [5]): 96% and 94%
Population Pyknosed Nuclei (%) (Fibroblast; [5]): 15% and 12%
Population Tubulin-Different-Phenotype (%) (Fibroblast; [5]): 26% and 72%
Total Cell Count (Fibroblast; [5]): 128 and 105
Population Apoptotic (%) (Fibroblast; [6]): 71% and 29%
Population Fragmented Nuclei (%) (Fibroblast; [6]): 16% and 34%
Population Healthy Nuclei (%) (Fibroblast; [6]): 63% and 45%
Population Hoechst High Intensity Objects (%) (Fibroblast; [6]): 7% and 9%
Population Membrane Permeable-Phenotype (%) (Fibroblast; [6]): 1% and 7%
Population Mitochondria Different-Phenotype (%) (Fibroblast; [6]): 2% and 5%
Population Mitotic Cells (%) (Fibroblast; [6]): 28% and 70%
Population Normal (%) (Fibroblast; [6]): 92% and 90%
Population Pyknosed Nuclei (%) (Fibroblast; [6]): 20%
Population Tubulin-Different-Phenotype (%) (Fibroblast; [6]): 20% and 51%
Total Cell Count (Fibroblast; [6]): 171 and 131
Population Apoptotic (%) (HEK-293T; [1]): 33% and 35%
Population Fragmented Nuclei (%) (HEK-293T; [1]): 3% and 5%
Population Healthy Nuclei (%) (HEK-293T; [1]): 81% and 82%
Population Hoechst High Intensity Objects (%) (HEK-293T; [1]): 6% and 5%
Population Membrane Permeable-Phenotype (%) (HEK-293T; [1]): 0%
Population Mitochondria Different-Phenotype (%) (HEK-293T; [1]): 43% and 54%
Population Mitotic Cells (%) (HEK-293T; [1]): 66% and 64%
Population Normal (%) (HEK-293T; [1]): 93% and 94%
Population Pyknosed Nuclei (%) (HEK-293T; [1]): 14% and 12%
Population Tubulin-Different-Phenotype (%) (HEK-293T; [1]): 31% and 16%
Total Cell Count (HEK-293T; [1]): 356 and 355
Population Apoptotic (%) (HEK-293T; [2]): 45% and 53%
Population Fragmented Nuclei (%) (HEK-293T; [2]): 9% and 7%
Population Healthy Nuclei (%) (HEK-293T; [2]): 78% and 76%
Population Hoechst High Intensity Objects (%) (HEK-293T; [2]): 4% and 9%
Population Membrane Permeable-Phenotype (%) (HEK-293T; [2]): 0%
Population Mitochondria Different-Phenotype (%) (HEK-293T; [2]): 49% and 72%
Population Mitotic Cells (%) (HEK-293T; [2]): 54% and 46%
Population Normal (%) (HEK-293T; [2]): 95% and 90%
Population Pyknosed Nuclei (%) (HEK-293T; [2]): 12% and 16%
Population Tubulin-Different-Phenotype (%) (HEK-293T; [2]): 34% and 29%
Total Cell Count (HEK-293T; [2]): 367 and 362
Population Apoptotic (%) (HEK-293T; [3]): 35% and 27%
Population Fragmented Nuclei (%) (HEK-293T; [3]): 11% and 5%
Population Healthy Nuclei (%) (HEK-293T; [3]): 73% and 85%
Population Hoechst High Intensity Objects (%) (HEK-293T; [3]): 5% and 3%
Population Membrane Permeable-Phenotype (%) (HEK-293T; [3]): 0%
Population Mitochondria Different-Phenotype (%) (HEK-293T; [3]): 28% and 27%
Population Mitotic Cells (%) (HEK-293T; [3]): 64% and 72%
Population Normal (%) (HEK-293T; [3]): 94% and 96%
Population Pyknosed Nuclei (%) (HEK-293T; [3]): 14% and 8%
Population Tubulin-Different-Phenotype (%) (HEK-293T; [3]): 20% and 10%
Total Cell Count (HEK-293T; [3]): 462 and 473
